Sampled rows, rich in hits. Any-hit rate of the full collection: about 4.7%.
RGS4 act: potentiators or activators of RGS4; HEK293 M3R/inducible RGS4, carbachol calcium flux Fluo4; active compounds read low; B-score at 10 µM; hit rate 0.92% among 310,000;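 active = B-score of the integrated calcium signal more than 4 SD below the library mean, with starting fluorescence not abnormally high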;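 note: negative B-score means reduced calcium response which marks RGS4 activation or potentiation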
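Reagent: ECmax carbachol challenge; Test system: M3R-expressing HEK293 line, RGS4 induced by doxycycline; Schedule: overnight RGS4 induction, 30 min dye load 37 °C, 20 min compound RT; Detection: calcium dye Fluo4 fluorescence; Read-out: Agonist-evoked peak-minus-minimum fluorescence over baseline, integrated ratio, B score.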
MrgX1 antagonist: human MrgX1 receptor antagonism, primary screen; Q96LB2; MRGX1-HEK293 calcium flux, Fluo-4, BAM8-22 antagonism; active compounds read low; B-score at 10 µM; hit rate 1.3% among 310,000; AID 588676;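 active = calcium-response B-score plate-corrected more than 3 library SD below zero, starting fluorescence within 5 deviations, no agonist response on first addition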;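 note: peak minus trough fluorescence over baseline after final BAM8-22 challenge near maximal dose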
Target sequence (Q96LB2 whole entry, looked up): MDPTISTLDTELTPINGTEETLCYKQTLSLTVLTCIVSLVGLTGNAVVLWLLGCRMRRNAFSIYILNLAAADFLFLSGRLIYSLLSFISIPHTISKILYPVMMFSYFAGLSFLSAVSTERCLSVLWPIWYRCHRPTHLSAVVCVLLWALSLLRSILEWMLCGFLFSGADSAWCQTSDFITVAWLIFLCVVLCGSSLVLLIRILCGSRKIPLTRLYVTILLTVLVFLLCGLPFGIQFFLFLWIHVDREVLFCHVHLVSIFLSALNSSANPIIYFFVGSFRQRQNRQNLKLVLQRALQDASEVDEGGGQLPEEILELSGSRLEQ
MrgX1 ag: human MrgX1 receptor agonism, primary screen. Q96LB2. MrgX1-HEK293 cells, Fluo-4 calcium fluorescence, agonist mode; active compounds read high. B-score at 10 µM. hit rate 0.44% among 310,000. AID 588627;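 active = calcium response B-score plate-corrected fluorescence ratio at least 3 library SD, with starting fluorescence B-score inside 5 SD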
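Test system: HEK293 cells stably expressing human MrgX1 receptor; Input: fifteen thousand cells per well; Dosing: compound delivered in addition one of three; Schedule: overnight seeding, then 1 h dark dye loading; Technique: Fluo-4 NW calcium fluorescence; Measure: B-scored fluorescence response ratio; Controls: positive and negative controls per plate.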
RGS4 block: human RGS4 inhibition | P49798 | hit rate 0.45% among 310,000 | HEK293 M3R/RGS4 inducible, Fluo-4 calcium flux; active compounds read high; triggered by carbachol at its EC20 | B-score at 10 µM;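 active = B-score, a plate-corrected calcium signal, over three deviations above library mean, with baseline fluorescence within five deviations of library mean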;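 note: RGS4 expression induced by doxycycline in cells with stable M3 receptor; B-score is computed from the integrated fluorescence ratio over baseline after carbachol; higher B-score means a larger calcium signal and so more RGS4 inhibition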
Target sequence (P49798 whole entry, looked up): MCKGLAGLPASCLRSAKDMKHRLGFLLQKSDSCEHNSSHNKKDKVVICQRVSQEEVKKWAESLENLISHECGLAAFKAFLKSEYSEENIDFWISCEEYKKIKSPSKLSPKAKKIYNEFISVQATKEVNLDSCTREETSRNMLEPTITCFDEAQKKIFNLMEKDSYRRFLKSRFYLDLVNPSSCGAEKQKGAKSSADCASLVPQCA
Cl transport mod: KCC2 (human) Cl- transport modulation. KCC2 cells, thallium flux FluoZin-2 fluorescence. B-score of Tl+ flux slope (higher = more flux/activation; lower = inhibition) at 10 µM. hit rate 2.2% among 190,000. AID 1456;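 active = thallium flux slope and its plate-corrected score both differing from the plate sample mean at a set confidence after two filtering rounds, in either direction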;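 note: slope of fluorescence scaled to starting intensity during 10 to 20 s after thallium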
MrgX1 PAM: allosterically activates human MrgX1 receptor signaling; hit rate 0.63% among 310,000; MrgX1-HEK293, Fluo-4 calcium flux, FDSS; active compounds read high; Q96LB2; B-score at 10 µM;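 active = plate-corrected calcium response at least 3 library SD above typical, normal starting fluorescence, not activating the receptor alone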;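 note: compound read alongside a low EC10 to EC30 dose of BAM8-22 agonist; peak minus trough fluorescence over baseline measured at the second addition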
* hit, by the source's call; i = inactive; . = no result shown; ! = not confirmed by another sample.

SMILES	RGS4 act	MrgX1 antagonist	MrgX1 ag	RGS4 block	Cl transport mod	MrgX1 PAM
CN(C)c1ccc(CNC2CC(C)(C)NC(C)(C)C2)cc1	i	i	i	i	.	i
Cc1ccc(N=C2NC(=O)/C(=C/c3cn(C)c4ccccc34)S2)cc1C	.	-4.82*	i	.	-0.559	i
C=CCNC(=O)[C@H]1N2C(=O)c3ccccc3C2SC1(C)C (some centres undefined)	i	i	i	i	.	i
Cc1cc(NC(=O)c2noc3c2CCc2ccccc2-3)no1	i	-7.36*	i	i	.	i
CC(CCc1ccccc1)NC(=O)COc1cc(F)ccc1[N+](=O)[O-] (centres undefined)	i	i	i	i	-2.69	8.31*
COc1ccc(OC)c(N(CC(=O)NC2CCCC2)S(=O)(=O)c2ccc(OC)c(OC)c2)c1	i	i	i	i	.	i
CCn1c(=O)c(C(=O)NNC(=O)c2cccc(Cl)c2)c(O)c2ccccc21	i	i	i	i	.	i
CC1CN(c2ccc(NC(=S)NNCCC#N)cc2)CC(C)O1 (centres undefined)	i	i	i	i	-0.0185	i
COc1ccc(NS(=O)(=O)c2ccc3nc(COc4ccc5ccccc5c4)[nH]c3c2)cc1	i	i	i	i	-0.198	i
COc1ccc(/C=N\NC(=O)c2ccc(F)cc2)cc1COc1cc(F)ccc1[N+](=O)[O-]	-9.85*	i	i	i	.	i
C/C(=N\N1C(=O)c2ccccc2NC1c1ccccc1)c1ccccc1O (centres undefined)	i	i	i	i	-1.11	i
COc1ccc2cc(CN(CCc3ccccc3)Cc3nnnn3Cc3ccco3)c(=O)[nH]c2c1	i	i	i	i	-3.08*	i
COc1ccccc1CNC(=O)c1cc(C(C)=O)c[nH]1	i	i	i	i	.	i
Cc1ccc(NC(=O)/C(C#N)=C(\N)C(Cl)(Cl)Cl)nc1	i	i	27.7*	i	0.273	i
CCC1CCCCN1CCCNC(=O)CSc1nc2nc(C)c(Cc3ccccc3Cl)c(C)n2n1 (centres undefined)	-6.98*	i	i	i	.	i
COc1ccc(CNC[C@@H](CCCCN(C)Cc2ccc(OC)cc2)N2C[C@H](c3ccccc3)N(CCc3ccc(Cl)c(Cl)c3)C(=O)C2=O)cc1	-8.17*	i	i	i	0.647	i
COc1ccc(NC(=O)NCCN2CCc3ccccc3C2)cc1	i	i	i	i	-2.38	i
COC(=O)c1cc(S(=O)(=O)N2CCN(C(=O)c3ccco3)CC2)cn1C	i	i	i	i	.	i
COc1ccc(S(=O)(=O)Nc2cc3[nH]c(=O)oc3cc2C)cc1	i	i	i	i	.	i
Cc1ccc(C(O)(CCN2CCCCC2)c2ccccc2)cc1 (centres undefined)	-7.61*	i	i	i	.	i
CCOC(=O)N1CCN(C(=S)NC)CC1	i	i	i	i	.	i
CCOC(=O)c1sc2nc(C)nc(N3CCCCC3C)c2c1C (centres undefined)	-7.31*	i	i	i	0.0179	i
C=CCSc1ncc(-c2ccccc2)cn1	i	i	i	i	-0.551	i
CC(=O)c1cc(NC(=O)c2ccc(C)cc2)c(=O)oc1/C=C/N(C)C	i	i	i	i	.	i
CCN1CCCC1CNC(=O)C(=O)NC (centres undefined)	i	i	i	i	.	i
SMILES	RGS4 act	MrgX1 antagonist	MrgX1 ag	RGS4 block	Cl transport mod	MrgX1 PAM
O=c1/c(=C\c2ccc(O)cc2)sc2n1C(c1ccccc1)C(c1ccccc1)=NN=2 (centres undefined)	i	i	i	i	-0.236	12.6*
Cc1cc(=O)[nH]c2ccc(S(=O)(=O)NC3CCCCC3)cc12	i	i	i	i	.	i
O=C1CC(NS(=O)(=O)c2cccs2)CN1c1ccccc1 (centres undefined)	i	i	i	i	.	i
CCN1CCCC1CNC(=O)c1ccc(Sc2ccccc2Cl)c([N+](=O)[O-])c1 (centres undefined)	-7.14*	i	i	i	0.38	i
O=C(OCc1ccc(O)cc1)c1c(-c2ccsc2)oc2ccc(N3CCOCC3)cc12	i	i	i	i	.	i
CCN1CCCC1CNC(=O)c1ccc(Sc2ccc(F)cc2)c([N+](=O)[O-])c1 (centres undefined)	-9.93*	i	i	i	-1.05	i
Cn1c(=O)c2nc3ccccc3nc2n(C)c1=O	-7.55*	i	i	i	0.327	i
O=C(OCC(=O)N(CCc1ccccc1)Cc1ccccc1)c1ccccc1NCCO	-8.41*	i	i	i	.	i
O=C(c1ccco1)N1CCCC(c2nc3c(nnn3Cc3ccc(F)cc3)c(=O)[nH]2)C1 (centres undefined)	i	i	i	i	.	i
CC1(C)Cc2nc(N3CCCC3)c(C#N)cc2CO1	i	i	i	i	-0.755	i
CC(=O)Nc1c(I)c(NC(C)=O)c(I)c(C(=O)O)c1I	i	i	i	i	10.3*!	i
COc1ccccc1C(=O)NC(=Nc1nc2ccccc2o1)NC(=O)c1ccccc1OC	-7.21*	i	i	i	-3.27	i
CC(C(=O)NN)c1ccc([N+](=O)[O-])cc1 (centres undefined)	i	i	i	i	-0.181	9.24*
COc1cc([N+](=O)[O-])cc(/C=N/NC(=O)c2cc(C)nc3ccccc23)c1O	i	i	i	i	0.48	i
COc1ccc2nc(NC(=O)c3ccccc3O)sc2c1	i	i	i	i	.	i
Cc1cc(C)c[n+](-c2[nH]c(=O)sc2/C=N/NC([S-])=Nc2ccccc2)c1	i	-6.75*	i	i	0.224	i
CC/C(=N\NC(=S)Nc1ccc(OC)cc1)c1ccc(OC(F)F)cc1	i	i	i	i	8.7*	i
CCCCCc1ccc(OCCC[n+]2ccccc2)c(CCCCC)c1	i	i	i	i	0.387	i
CCC(=O)Nc1cccc(C(=O)/C=C/c2ccc(F)cc2)c1	i	i	29.5*	i	-0.391	i

From PubChem
